GSTO1 inh: blocks human GSTO1 in RBBP9 counter-screen | inhibition, % at 5.96 µM | 300,000 tested, 1.1% active | recombinant GSTO1, activity-based probe fluorescence polarization | P78417;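 active means inhibition above the campaign mean inhibition plus 3 SD, cut at about 35% in these data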;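 further: 0% = GSTO1-1 with DMSO and 100% = wells lacking GSTO1-1 enzyme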
Target sequence (P78417 whole entry, looked up): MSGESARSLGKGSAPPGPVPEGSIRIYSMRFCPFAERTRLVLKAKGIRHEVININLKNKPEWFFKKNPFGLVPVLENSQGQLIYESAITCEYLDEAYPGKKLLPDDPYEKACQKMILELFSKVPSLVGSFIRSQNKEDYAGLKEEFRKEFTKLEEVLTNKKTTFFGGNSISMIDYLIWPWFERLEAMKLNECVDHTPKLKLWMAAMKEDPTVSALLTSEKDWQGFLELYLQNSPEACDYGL
Rin1-Abl PPI inh: human Rin1-Abl interaction inhibition; 360,000 tested, 0.4% active; TR-FRET Rin1/Abl binding, biochemical; inhibition, % at 7.35 µM; in the data active means inhibition above about 5%, passing the limit was not always enough
PAD4 inh: PAD4 (human) enzyme inhibition | Q9UM07 | recombinant PAD4, RCA probe fluorescence polarization | inhibition, % at 6.36 µM | 330,000 tested, 0.41% active | AID 485272;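 active means percent inhibition above a cutoff equal to the mean of all tested compounds plus 3 SD, cut at about 15% in these data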;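 further: 0% = PAD4 with RCA probe and DMSO and 100% = probe without PAD4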
Apaf1 inhib: blocks human Apaf-1 apoptosome activity; reconstituted apoptosome caspase-3 activity, DEVD-Rh110 fluorescence; inhibition, % at 20 µM; O14727; 330,000 tested, 0.71% active; active means inhibition of at least 40% at 20 µM;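 further: plate controls were DMSO wells for no effect and DEVD-CHO caspase inhibitor wells for full effect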
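System – cell-free apoptosome with Apaf-1, procaspase-3 and caspase-9 · Buffer or medium – pH 7.5 Hepes buffer with CHAPS, BSA, DTT · Also added – cytochrome c with DEVD-Rh110 · Times – 30 min compound preincubation, 50 min activation, room temperature · Technique – Rh110 fluorescence intensity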
UBC13 polyUb: human UBC13 polyubiquitination inhibition | 330,000 tested, 0.47% active | P61088 | UBC13 polyubiquitin chain formation, TR-FRET | AID 485273 | inhibition, % at 20 µM; in the data active means inhibition above about 45%, passing the limit was not always enough
Target sequence (P61088 whole entry, looked up): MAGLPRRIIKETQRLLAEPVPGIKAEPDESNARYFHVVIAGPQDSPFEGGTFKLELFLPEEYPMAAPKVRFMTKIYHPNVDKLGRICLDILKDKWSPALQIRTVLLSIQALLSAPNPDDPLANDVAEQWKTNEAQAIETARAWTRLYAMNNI
UBC9 SUMO inh: blocks human SUMOylation mediated by UBC9 | P63279 | HTRF SUMOylation assay, SAE1/SAE2 + UBC9, in vitro | inhibition, % at 35 µM | 290,000 tested, 0.36% active | AID 2006; in the data active means inhibition above about 50%, passing the limit was not always enough
Target sequence (P63279 whole entry, looked up): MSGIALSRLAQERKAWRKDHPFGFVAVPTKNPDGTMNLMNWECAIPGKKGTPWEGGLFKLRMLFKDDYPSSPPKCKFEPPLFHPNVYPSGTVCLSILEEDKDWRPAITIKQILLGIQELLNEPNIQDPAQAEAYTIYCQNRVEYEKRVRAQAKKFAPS
Apaf-1 inh conf: confirmation of Apaf-1 inhibitors; 1,800 tested, 25% active; inhibition, % at 20 µM; reconstituted apoptosome, caspase-3 DEVD-Rh110 fluorescence; shares compounds with Apaf1 inhib;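 active means mean inhibition of at least 40% at 20 µM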;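 further: plate controls were DMSO wells for no effect and DEVD-CHO caspase inhibitor control wells for full effect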
Rh110 interf inh: counter-screen for Apaf-1 inhibitors: fluorescence interference | Rh110 fluorescence interference, quenched caspase reaction | shares compounds with Apaf1 inhib | 1,800 tested, under 10 active | activation (fluorescence interference), % at 20 µM;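 active means signal rise of 40% or more at 20 µM, treated as a fluorescence artifact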
Fluor interf inh: counter-screen for Apaf-1 inhibitors: fluorescence interference, dose response. shares compounds with Apaf1 inhib. fluorescence interference counterscreen, Apaf-1 assay format. IC50, µM. 460 tested, under 10 active. AID 588538; call rule not given here
Rin1-Abl confirm: Rin1-Abl interaction inhibition confirmation. shares compounds with Rin1-Abl PPI inh. TR-FRET Rin1-Abl binding, purified proteins. inhibition, % at 7.35 µM. 1,300 tested, 49% active. AID 602124
GFP quench: counter-screen for Rin1-Abl inhibitors: GFP fluorescence quenchers | shares compounds with Rin1-Abl PPI inh | inhibitors/quenchers counterscreen | inhibition, % at 6.75 µM | 1,300 tested, 8.5% active;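 further: ABL1-eGFP fusion protein alone without its partner RIN1-SBP; 0% = protein with vehicle and 100% = wells lacking protein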
GFP quench DR: counter-screen for Rin1-Abl inhibitors: GFP quenchers, dose response | shares compounds with Rin1-Abl PPI inh | GFP fluorescence interference/quenching counterscreen | AID 602182 | 230 tested, under 10 active | IC50, µM; call rule not given here;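 further: ABL1-eGFP fusion protein alone without its RIN1 binding partner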
An asterisk follows results filed as active; . = no result given; ! = not confirmed by another sample. Only some compounds are listed: those with a hit (about 2.2% of all), similar ones and a draw of the others. Unless noted, no stated cut-off is given here; in the data, active means inhibition above about 6.5%; inactive means the rest.

SMILES | GSTO1 inh | Rin1-Abl PPI inh | PAD4 inh | Apaf1 inhib | UBC13 polyUb | UBC9 SUMO inh | Rin1-Abl confirm | GFP quench | others
CCc1ccc(C(=O)NNC(=O)c2ccc(OCC(=O)N3CCOCC3)c(OC)c2)cc1 | . | -1 | 4 | 3 | 3 | . | . | .
CC1=C(C(=O)N(C)C)CC(CC(=O)NCCCN(C)C)C(=O)N1Cc1ccc(F)cc1 (configuration not stated) | . | -2 | . | . | . | . | . | .
O=C(c1[nH]c(C(F)(F)F)nc1-c1ccccc1)N1CCN(C/C=C/c2ccccc2)CC1 | . | 2 | . | . | . | . | . | .
COc1cc(/C=N\Nc2nc3ccccc3[nH]2)cc(OC)c1OC | -10 | 0 | -4 | 5 | -6 | 10 | . | .
O=C1Nc2ccccc2Nc2ccccc21 | 23 | -1 | -1 | 14 | 0 | 16 | . | .
CCOC(=O)C1=C(C)NC2=C(C(=O)CCC2)C1c1cccnc1 (configuration not stated) | 2 | 11* | -3 | -18 | 9 | 24 | -3 | 1
COc1ccc(OC)c(NC(=O)CC2C(=O)NCCN2C(=O)Nc2cccc(Cl)c2)c1 (configuration not stated) | 1 | 9.2* | -2 | -1 | 5 | 3 | 13* | 1
CN(C(=O)c1ccc(NC(=O)Cc2ccc(NC(=O)C3CCN(C(=O)C4CCCCC4)CC3)cc2)cc1)C1CC1 | . | 68* | -1 | 0 | 9 | . | 66* | -1
CS(=O)(=O)c1ccc(-c2sc3ccccc3c2C#CCCO)cc1 | . | 3 | -2 | 27 | 45 | . | . | .
COC(=O)[C@]1(Cc2ccccc2)N[C@H](CN(C)S(=O)(=O)c2ccc(C(C)(C)C)cc2)[C@@H]2C(=O)N(C)C(=O)[C@@H]21 | . | 0 | -3 | 21 | -9 | . | . | .
CCCCN1C(=N)N([C@@H](C)CN2CCC[C@H]2CN2C(N)=NC[C@@H]2Cc2ccccc2)C[C@H]1[C@H](C)CC | . | -2 | 4 | 21 | 19 | . | . | .
CCOC(=O)C1=C(C)OC2(O)c3ccccc3C(=O)C12O (configuration not stated) | 74* | 22* | -15 | 88* | -37 | 94* | 36* | 0 | Apaf-1 inh conf=98*;Rh110 interf inh=6;Fluor interf inh=>100;GFP quench DR=>68
CCNC(=O)C1CCCN(C(=O)c2cc(C)oc2C)CC1 (configuration not stated) | . | 5 | . | . | . | . | . | .
COc1ccc(C(=O)C2CCCN(Cc3cccn3-c3nccs3)C2)cc1OC (configuration not stated) | 4 | 6.0* | 2 | -14 | 4 | 16 | -3 | -1
COCC(=O)N[C@@H]1c2ccccc2CC[C@@H]1OCc1ccccc1 | . | -5 | 3 | 12 | . | . | . | .
O=[N+]([O-])c1ccc(N/N=C/c2ccc(O)c(O)c2O)c(S(=O)(=O)N2CCOCC2)c1 | . | 14* | . | 63* | -106 | 40 | 9.5* | 13* | Apaf-1 inh conf=43*;Rh110 interf inh=9;Fluor interf inh=>100
CCOC(=O)CCCCC(=O)c1[nH]c(=O)[nH]c1CN1CCOCC1 | 5 | 80* | -1 | -18 | -5 | 10 | 88* | -1 | GFP quench DR=>68
O=C(c1ccncc1)N1CCN(C2CCCCC2)CC1 | 0 | 10* | 0 | -6 | 6 | 2 | 1 | -1
O=C(CCCn1c(SCC(=O)NC2CCCCC2)nc2ccccc2c1=O)NCC1CCCO1 (configuration not stated) | 5 | -1 | 1 | 2 | 8 | 22 | . | .
C[C@@H]1O[C@@H](Oc2c(-c3ccc(O)c(O)c3)oc3cc(O)cc(O)c3c2=O)[C@H](O)[C@H](O)[C@H]1O | . | 18*! | 3 | -2 | 20 | . | 12* | 3
COc1ccccc1OCc1ccc(C(=O)N2CCN(C(=O)c3ccco3)CC2)cc1 | -3 | 10* | 6 | 1 | 3 | 0 | 21* | 0 | GFP quench DR=>68
CN(CC(=O)Nc1ccc(N2CCOCC2)cc1)C(=O)CCCOc1ccc(Cl)cc1Cl | 6 | 11* | -2 | 22 | 2 | . | -2 | 0
O=c1c(-c2ccccc2)coc2c(CN3CCCC3)c(O)ccc12 | -2 | 5.9* | -1 | -18 | 15 | 50* | -2 | 0
COCCNC(=O)CSc1nc2cc(OC)c(OC)cc2c(=O)n1CCC1=CCCCC1 | . | 4 | . | . | . | 2 | . | .
COc1ccc(O)c(C(c2c(C)[nH][nH]c2=O)c2c(C)[nH][nH]c2=O)c1 | 30 | 22* | 0 | 67* | -32 | 86 | 0 | -1 | Apaf-1 inh conf=14;Rh110 interf inh=-1
SMILES | GSTO1 inh | Rin1-Abl PPI inh | PAD4 inh | Apaf1 inhib | UBC13 polyUb | UBC9 SUMO inh | Rin1-Abl confirm | GFP quench | others
CCN(C1CCCCC1)S(=O)(=O)c1ccc(-n2cnnn2)c(C)c1 | 5 | 14* | -2 | 6 | 8 | 3 | -1 | 0
O=C(Cc1ccc(NC2=NC3CS(=O)(=O)CC3S2)cc1)NCc1ccc(Cl)cc1 (configuration not stated) | 5 | 0 | -1 | -2 | 2 | 8 | . | .
Cc1ccccc1C(=O)N1CCC(C(=O)Nc2ccc(S(=O)(=O)N3CCCCC3)cc2)CC1 | -7 | 12* | -3 | 19 | -6 | -1 | 7.8* | -1
COc1cc(/C=C2\SC(c3ccc(C)cc3)=NC2=O)cc(OC)c1O | 14 | 0 | 4 | -13 | -103 | -14 | . | .
Cc1ccc(C(=O)OCC(=O)NC2CCCCC2)cc1S(=O)(=O)N1CCCCC1 | . | -1 | 3 | 4 | 7 | . | . | .
COc1cccc(CN(C)C(=O)CC[C@H]2O[C@@H](n3ccc(=O)[nH]c3=O)[C@H](O)[C@@H]2O)c1 | . | 0 | . | . | . | . | . | .
COc1cccc(-c2sc3ccc(OC)cc3c2-c2ccc(C(N)=O)cc2)c1 | . | 2 | -3 | 18 | 4 | . | . | .
CCN(CC)CCCN=C1N[C@@H](c2cccc(F)c2)C(C(=O)OC)=C(C)N1Cc1ccccc1 | . | 4 | 1 | 9 | 22 | . | . | .
C#CCOCCOCCOCCNc1nc(N2CCN(C(=O)[C@H](CCCN=C(N)N)n3cc(C(N)[C@@H](C)CC)nn3)CC2)nc(N2CCN(C(=O)[C@H](CCC(=O)O)n3cc([C@@H](N)CC(N)=O)nn3)CC2)n1 (some centres not stated) | . | 1 | -5 | 11 | -3 | . | . | .
COc1ccc(C(=O)OCC(=O)c2ccco2)cc1[N+](=O)[O-] | . | 4 | . | . | . | . | . | .
CN1C(=O)c2cccc(NCCCN3C(=O)c4ccccc4C3=O)c2C1=O | 4 | 0 | -3 | 9 | 2 | 29 | . | .
